From ChEMBL document CHEMBL3286169, “Development of inhibitors of heterotrimeric Gαi subunits” (Bioorg Med Chem, 2014)
Calls of active or inactive are those of the source. The calls are words filed in the database; no cut-off is given here. Peptide text beside a SMILES is read from it.

Columns and labels:
[1] = molecular target: T1, Guanine nucleotide-binding protein G(q) subunit alpha (Homo sapiens) (UniProt P50148); test: Binding affinity to Galphaq (unknown origin) expressed in baculovirus-infected insect Hi5 cells assessed as inhibition of BODIPY FL GTPgammaS binding by measuring fluorescence reduction at 30 to 300 uM preincubated for 30 mins followed by BODIPY FL GTPgammaS addition measured for 60 mins by real time nucleotide exchange assay relative to vehicle-treated control; settings: BTI-TN-5B1-4
T1 sequence (whole entry): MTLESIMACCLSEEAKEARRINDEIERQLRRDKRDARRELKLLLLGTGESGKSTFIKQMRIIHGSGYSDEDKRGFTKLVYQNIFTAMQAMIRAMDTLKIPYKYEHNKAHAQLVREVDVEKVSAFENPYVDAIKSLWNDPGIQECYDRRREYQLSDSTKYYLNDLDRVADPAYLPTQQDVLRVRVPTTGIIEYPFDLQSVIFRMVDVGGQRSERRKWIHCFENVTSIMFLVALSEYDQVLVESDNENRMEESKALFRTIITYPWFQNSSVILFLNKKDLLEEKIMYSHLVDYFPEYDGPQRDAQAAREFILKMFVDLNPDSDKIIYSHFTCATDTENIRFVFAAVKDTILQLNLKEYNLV
How it was run: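 Gαq was partially purified from baculovirus-infected Hi5 insect cells (5 × MOI, 48 h). 600 nM protein was preincubated 30 min with compound (DMSO ≤1% v/v final) in 10 mM HEPES, 100 mM NaCl, 5 mM MgCl2, 0.1 mM EDTA, pH 7.4. Exchange was started with 250 nM BODIPY FL GTPγS. Endpoint at 60 min vs vehicle; triplicates, three experiments.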

[2] = tested on: HEK293; test: Cytotoxicity against HEK293 GloSensor cells transfected with Galphai1 coupled with alpha-2 adrenoceptor assessed as effect on cell viability at 10 uM; format: cell-based; settings: human, hek293, 10 µM
[3] = molecular target: Guanine nucleotide-binding protein G(i) subunit alpha-1 (Homo sapiens) (UniProt P63096); test: Binding affinity to human Galphai1 expressed in Escherichia coli BL21 assessed as inhibition of [35S]GTPgammaS binding preincubated for 20 mins followed by [35S]GTPgammaS addition measured for 30 mins by liquid scintillation counting analysis; format: functional
How it was run: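 Human Gαi1 was expressed from pPAL7 (Profinity eXact construct) in E. coli BL21 and affinity purified. 100 nM Gαi1 was preincubated 20 min at 24 °C with peptide, then 0.5 μM [35S]GTPγS was added for 30 min at 24 °C, in duplicate. Filtration on nitrocellulose was followed by washes in cold Tris/MgCl2/EDTA buffer pH 7.4 and scintillation counting. Nonspecific binding was taken with 100 μM GTPγS; results are percent of specific binding without peptide.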

Sequence of Guanine nucleotide-binding protein G(i) subunit alpha-1 (Homo sapiens) (P63096 whole entry): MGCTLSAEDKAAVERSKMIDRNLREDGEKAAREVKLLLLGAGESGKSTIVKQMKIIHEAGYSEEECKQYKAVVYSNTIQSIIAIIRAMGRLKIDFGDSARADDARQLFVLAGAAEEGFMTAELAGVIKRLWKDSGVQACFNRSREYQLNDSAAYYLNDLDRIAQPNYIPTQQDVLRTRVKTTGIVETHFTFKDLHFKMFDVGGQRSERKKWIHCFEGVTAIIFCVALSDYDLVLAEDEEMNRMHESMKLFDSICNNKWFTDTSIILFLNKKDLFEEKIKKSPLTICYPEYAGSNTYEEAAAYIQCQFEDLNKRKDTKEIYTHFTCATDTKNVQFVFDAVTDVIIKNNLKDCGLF

Compound	inhibition [1]	Activity [2]	inhibition [3]
SC1=C2CCCCC2=[N+](C[C@@H]2CCCO2)[C@@H](c2ccccc2)N1	< 10%		
O=[N+]([O-])[C-](/C=N/C1CCCCC1)/C=N/C1CCCCC1	32%	Non-toxic	
CC(=O)/C(=C(\C)O)[C@@H]1c2ccccc2O[C@H](C(F)(F)F)[C@@H]1[N+](=O)[O-]	35%		
C1=C(/N=C/c2ccccc2)[N+](Cc2ccccc2)=CCO1	< 10%		
CC1=CC(C)(C)NC(Nc2nc(-c3ccccc3)c3ccccc3n2)=N1	< 10%	Toxic	
C/C(=N\c1ccc(O)cc1)c1sc2ccccc2c1O	< 10%		
CCC[C@H]1C[C@](C)(C(=O)CNc2ccccn2)OC1=O	< 10%		
CSCC[C@H](NC(=O)[C@H](CCCNC(=N)N)NC(=O)[C@H](CCCCN)NC(=O)[C@H](CO)NC(=O)[C@H](CCC(N)=O)NC(=O)[C@H](CO)NC(=O)[C@H](CCCCN)NC(=O)[C@H](C)NC(=O)[C@H](CC(C)C)NC(=O)[C@H](CC(C)C)NC(=O)[C@H](CC(=O)O)NC(=O)[C@H](Cc1ccccc1)NC(=O)[C@H](Cc1ccccc1)NC(=O)[C@H](CC(=O)O)NC(=O)[C@H](CCC(=O)O)NC(=O)[C@H](CCC(=O)O)NC(=O)CNC(=O)[C@H](CCSC)NC(=O)[C@@H](N)[C@@H](C)O)C(=O)N[C@@H](CC(=O)O)C(=O)N[C@@H](CC(=O)O)C(=O)N[C@@H](CCC(N)=O)C(=O)N[C@@H](CCCNC(=N)N)C(=O)N[C@H](C(=O)N[C@@H](CC(=O)O)C(=O)N[C@@H](CC(C)C)C(=O)N[C@@H](C)C(=O)N[C@@H](CCCCN)C(N)=O)C(C)C (H-TMGEEDFFDLLAKSQSKRMDDQRVDLAK-NH2)			Active
CCc1ccc2c(C)nc(NC3=NC(C)(C)CC(C)=N3)nc2c1	50%	Non-toxic	
CC(=O)C1=C(C)NC(C(C#N)C#N)=C(C#N)[C@H]1c1ccccc1	40%		
Cc1cccc(N[C@@]2(C(F)(F)F)NC(c3ccccc3)=NC2=O)n1	25%		
Cc1nc(NC(=O)NCCC2=CSC3=NCCCN23)nn1C	27%		
